# Results gathered from unrelated publications.
# Compare with care: the assays were run in different laboratories.
# rep papain-like protease: Replicase polyprotein 1ab, papain-like protease (rep, Porcine epidemic diarrhea virus, UniProt P0C6Y4)
# SLC6A4: Sodium-dependent serotonin transporter (SLC6A4, Homo sapiens, UniProt P31645)
# rep main protease: Replicase polyprotein 1ab, main protease (rep, Porcine epidemic diarrhea virus, UniProt P0C6Y4)
# GRK7: Rhodopsin kinase GRK7 (GRK7, Homo sapiens, UniProt Q8WTQ7)
Structure (SMILES),target,test,setting,endpoint,result
COc1cc(CNC(=O)c2ccc(OC(F)(F)F)cc2)cc(Br)c1OC,rep papain-like protease,"enzyme activity, inhibitor, FRET",10 µM,inhibition,10.8%
Cc1cc(O)c(-c2ccc([C@@H](C)CN(C)C)cc2)c2c1[nH]c(=O)c1sccc12,"Mitogen-activated protein kinase kinase kinase 20 (MAP3K20, Homo sapiens, UniProt Q9NYL2)","enzyme activity, inhibitor",0.1 µM,inhibition,-2.95%
CN1CCc2cccc3c2[C@H]1Cc1ccc(O)c(O)c1-3,"D(1A) dopamine receptor (DRD1, Homo sapiens, UniProt P21728)","cAMP, agonist",,Emax,~100%
N#CC[C@@]12C[C@@H]1[C@@H](n1cnc3c(NC4CC4)nc(C#Cc4ccc(Cl)s4)nc31)[C@H](O)[C@@H]2O,SLC6A4,"ligand displacement, radioligand",10 µM,inhibition,15%
COc1ccc(C(=O)NCc2cc(O)c(O)c(Br)c2)cc1OC,rep main protease,"enzyme activity, inhibitor, FRET",10 µM,inhibition,74.7%
CSc1nc(NCCC2CC2)c2ncn([C@H]3[C@H](O)[C@H](O)[C@@H]4C[C@@H]43)c2n1,SLC6A4,"ligand displacement, radioligand",10 µM,inhibition,17%
O=C(O)c1cccc(-c2noc(-c3ccccc3F)n2)c1,"Flavin reductase (NADPH) (BLVRB, Homo sapiens, UniProt P30043)","binding, SPR",,kon,3060 M⁻¹ s⁻¹
COc1cc(-c2cc(C(C)=O)n3ccccc23)c(OC)cc1Cn1ccnc1,"Bromodomain adjacent to zinc finger domain protein 2B, bromodomain (BAZ2B, Homo sapiens, UniProt Q9UIF8)","thermal stability, DSF",,ΔTm,2.1 °C
CCCCC(=O)Nc1ccc(-c2ccc3ncn(CCC)c(=O)c3c2)cn1,GRK7,"binding, competition with immobilised ligand",0.5 µM,remaining binding,93%
CCOC(=O)[C@@]12C[C@@H]1[C@@H](n1ccc3c(NCCCCc4ccccc4)nc(C#Cc4ccccc4)nc31)[C@H](O)[C@@H]2O,SLC6A4,"ligand displacement, radioligand",10 µM,inhibition,9%
COc1cc(CNC(=O)c2ccco2)cc(Br)c1OC,rep main protease,"enzyme activity, inhibitor, FRET",10 µM,inhibition,64.9%
N#CC[C@@]12C[C@@H]1[C@@H](n1cnc3c(NCCCCCCc4ccccc4)nc(I)nc31)[C@H](O)[C@@H]2O,SLC6A4,"ligand displacement, radioligand",10 µM,inhibition,56%
O=C(NCc1cc(O)c(O)c(Br)c1)c1ccncc1Cl,rep papain-like protease,"enzyme activity, inhibitor, FRET",10 µM,inhibition,44.4%
CCN1/C(=C/C(C)=O)Sc2ccc(F)cc21,SLC6A4,"ligand displacement, radioligand",10 µM,inhibition,2.03%
C1=C/COCc2cc(ccc2OCCN2CCCC2)Nc2nccc(n2)-c2cccc(c2)COC/1,GRK7,binding,0.1 µM,remaining binding,86%
O=C(NCc1cc(O)c(O)c(Br)c1)c1ccc2ccccc2n1,rep main protease,"enzyme activity, inhibitor, FRET",10 µM,inhibition,62.4%
CCOC(=O)[C@@]12C[C@@H]1[C@@H](n1cnc3c(NCCCCCc4ccccc4)nc(I)nc31)[C@H](O)[C@@H]2O,SLC6A4,"ligand displacement, radioligand",10 µM,inhibition,48%
O=C(NCc1cc(O)c(O)c(Br)c1)c1ccc(Cl)nc1,rep main protease,"enzyme activity, inhibitor, FRET",10 µM,inhibition,6.11%
CCOC(=O)[C@@]12C[C@@H]1[C@@H](n1ccc3c(NCCCCCc4ccccc4)nc(C#Cc4ccccc4)nc31)[C@H](O)[C@@H]2O,SLC6A4,"ligand displacement, radioligand",10 µM,inhibition,29%
